Reference: ChEMBL document CHEMBL1123508, “Relationship between lipophilic character and urinary excretion of nitroimidazoles and nitrothiazoles in rats” (J Med Chem, 1986)

Assays:
[1] = The amount of unchanged compound detected in urine collected at 0-18 hr after treatment; conditions: rat
[2] = The amount of unchanged compound in urine collected at 0-36 hr after treatment; conditions: rat
[3] = The amount of unchanged compound in urine collected at 0-54 hr after treatment; conditions: rat
[4] = The amount of unchanged compound in urine collected at 0-72 h after treatment; conditions: rat
Rattus norvegicus [5] = test: The total 18 hr urinary excretion of unchanged compound reported as log (percent X 10) of the administered dose; conditions: in vivo
Rattus norvegicus [6] = test: The total 54 h urinary excretion of unchanged compound reported as log (percent X 10) of the administered dose; conditions: in vivo
Rattus norvegicus [7] = test: The total 72 hr urinary excretion of unchanged compound reported as log (percent X 10) of the administered dose; conditions: in vivo
Rattus norvegicus [8] = test: The total 36 hr urinary excretion of unchanged compound reported as log (percent X 10) of the administered dose; conditions: in vivo
[9] = octanol/water
[10] = Partition coefficient (logP); conditions: octanol/water
[11] = (§1) The amount of the unchanged form of compound detected in the urine samples collected at 0-18 hr after the treatment by HPLC technique; format: ADME, organism-based; conditions: rat, read-out: Amount excreted
Summary of the method: (§2)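 Female Sprague-Dawley rats (200 ± 20 g) on chow diet, three per compound, dosed ip in Me2SO (50 μmol mL⁻¹ kg⁻¹). Urine pooled over 0-18 h. One mL urine was spiked with internal standard and extracted, the residue was taken up in 200 μL methanol, and 10-20 μL was injected for HPLC of the unchanged drug. Values expressed as log (percent × 10) of dose.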

Rattus norvegicus [12] = test: The total 18 hr urinary excretion of the unchanged form of compound in urine was reported as log (percent X 10) of the administered dose by HPLC technique; format: ADME, organism-based; conditions: in vivo; summary of the method: as §2
Rattus norvegicus [13] = species: Rattus norvegicus; conditions: in vivo, 18 h
in vivo = conditions: rat, urine
[14] = The octanol/water partition coefficient was determined; format: physicochemical; conditions: read-out: Log K
Summary of the method: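 Classical shake-flask octanol/water partitioning with 1 M ammonium chloride buffer, pH 9.0, as the aqueous phase. For one compound the aqueous phase was 0.14 M sodium acetate-barbital buffer, pH 3.6. Concentrations in the octanol and/or aqueous layer were read by UV spectrophotometry.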

Rattus norvegicus [15] = species: Rattus norvegicus; test: as §1; format: functional; summary of the method: as §2

| SMILES | dose excreted [1] [%] | dose excreted [2] [%] | dose excreted [3] [%] | dose excreted [4] [%] | Log BR (Rattus norvegicus [5]) | Log BR (Rattus norvegicus [6]) | Log BR (Rattus norvegicus [7]) | Log BR (Rattus norvegicus [8]) | Log k' [9] | logP [10] | dose excreted [11] [%] | log(10 × % of dose excreted unchanged in urine) (Rattus norvegicus [12]) | Log BR (Rattus norvegicus [13]) | dose excreted (in vivo) [%] | logP [14] | Amount excreted (Rattus norvegicus [15]) [%] |
| --- | --- | --- | --- | --- | --- | --- | --- | --- | --- | --- | --- | --- | --- | --- | --- | --- |
| O=[N+]([O-])c1c[nH]cn1 | 33.8 | 39.9 | 46.1 | 46.1 | 2.529 | 2.664 | 2.664 | 2.601 | 0 | – | – | – | – | – | – | – |
| CCN(CC)CCOCCn1c([N+](=O)[O-])cnc1C | 23.4 | 28.5 | 28.5 | 28.5 | 2.369 | 2.455 | 2.455 | 2.455 | 0.021 | -0.38 | – | – | – | – | – | – |
| Cc1ncc([N+](=O)[O-])n1CC(=O)Nc1ncccn1 | 37.1 | 38.9 | 42.1 | 42.1 | 2.569 | 2.701 | 2.701 | 2.59 | -0.115 | -0.3 | 35.4 | 2.549 | – | – | – | – |
| CN1CCN(Cc2ncc([N+](=O)[O-])n2C)CC1 | 41.7 | 45.5 | 45.5 | 45.5 | 2.62 | 2.658 | 2.658 | 2.658 | 0.014 | -0.33 | – | – | – | – | – | – |
| Nc1ncc(S(=O)(=O)c2ccc([N+](=O)[O-])cc2)s1 | 48.6 | 64.7 | 64.7 | 64.7 | 2.687 | 2.811 | 2.811 | 2.811 | -0.049 | -0.43 | – | – | – | – | – | – |
| O=C1NCCN1c1ncc([N+](=O)[O-])s1 [NIRIDAZOLE] | 4.6 | 7.3 | 7.3 | 7.3 | 1.663 | 1.861 | 1.861 | 1.861 | 0.363 | 0.92 | – | – | – | – | – | – |
| Cc1ncc([N+](=O)[O-])n1CC(O)CCl (centres undefined) [ORNIDAZOLE] | 13.2 | 29.6 | 36.9 | 42.1 | 2.121 | 2.567 | 2.625 | 2.471 | – | – | 11.7 | 2.068 | – | – | – | – |
| Cc1ncc([N+](=O)[O-])n1CCO [METRONIDAZOLE] | 30.5 | 49.2 | 49.2 | 49.2 | 2.484 | 2.692 | 2.692 | 2.692 | -0.067 | -0.1 | 25 | 2.407 | – | – | – | – |
| Cc1ncc([N+](=O)[O-])n1CC(O)Cn1c([N+](=O)[O-])cnc1C | 18.2 | 22.8 | 22.8 | 22.8 | 2.26 | 2.358 | 2.358 | 2.358 | 0.199 | 0.31 | – | – | 2.196 | 15.7 | – | – |
| Cn1c([N+](=O)[O-])cnc1/C=C/c1ccnc(N)n1 [AZANIDAZOLE] | 13.8 | 16 | 16 | 16 | 2.142 | 2.202 | 2.202 | 2.202 | 0.423 | 0.85 | 11.3 | 2.054 | – | – | – | – |
| Cc1ncc([N+](=O)[O-])n1CCS(C)(=O)=O | 25.2 | 27.9 | 28 | 28 | 2.401 | 2.448 | 2.448 | 2.446 | -0.097 | -0.35 | – | 2.394 | – | – | – | 24.8 |
| Cn1c([N+](=O)[O-])cnc1/C=C(\Oc1ccccc1)C(=O)O | 2.5 | 19 | 21.7 | 21.7 | 1.4 | 2.337 | 2.337 | 2.28 | -0.199 | -1 | – | – | – | – | – | – |

More lines, main results first:

| dose excreted [1] [%] | dose excreted [2] [%] | dose excreted [3] [%] | dose excreted [4] [%] | Log BR (Rattus norvegicus [5]) | Log BR (Rattus norvegicus [6]) | Log BR (Rattus norvegicus [7]) | Log BR (Rattus norvegicus [8]) | Log k' [9] | logP [10] | dose excreted [11] [%] | log(10 × % of dose excreted unchanged in urine) (Rattus norvegicus [12]) | Log BR (Rattus norvegicus [13]) | dose excreted (in vivo) [%] | logP [14] | SMILES | Amount excreted (Rattus norvegicus [15]) [%] |
| --- | --- | --- | --- | --- | --- | --- | --- | --- | --- | --- | --- | --- | --- | --- | --- | --- |
| 4.1 | 12.9 | 12.9 | 12.9 | 1.613 | 2.113 | 2.113 | 2.113 | 0.455 | 1 | – | – | – | – | – | Cn1c([N+](=O)[O-])cnc1C1CC1 | – |
| 32.6 | 56.8 | 60.6 | 64.9 | 2.513 | 2.782 | 2.81 | 2.754 | -0.11 | -0.03 | – | – | – | – | – | Cn1c([N+](=O)[O-])cnc1CO | – |
| 10.6 | 29.9 | 29.9 | 29.9 | 2.025 | 2.477 | 2.477 | 2.477 | -0.067 | -0.69 | 10.4 | 2.023 | – | – | – | Cn1c([N+](=O)[O-])cnc1C=O | – |
| 29.4 | 66.3 | 66.3 | 66.3 | 2.468 | 2.822 | 2.822 | 2.822 | -0.125 | -0.36 | 27.3 | 2.436 | – | – | – | CCS(=O)(=O)CCn1c([N+](=O)[O-])cnc1C [TINIDAZOLE] | – |
| 14.3 | 18.6 | 18.6 | 18.6 | 2.155 | 2.27 | 2.27 | 2.27 | 0.028 | – | – | – | – | – | – | Cc1ncc([N+](=O)[O-])n1CC(=O)N1CCN(C(=O)Cn2c([N+](=O)[O-])cnc2C)CC1 | – |
| 6.7 | 21.5 | 23.1 | 23.1 | 1.826 | 2.364 | 2.364 | 2.33 | 0.465 | 0.9 | 6.5 | 1.819 | – | – | – | COC(=S)NCCn1c([N+](=O)[O-])cnc1C [CARNIDAZOLE] | – |
| 36.4 | 51.7 | 51.7 | 51.7 | 2.561 | 2.713 | 2.713 | 2.713 | 0.058 | -0.08 | – | – | – | – | – | CCC(CC)C(O)Cn1c([N+](=O)[O-])cnc1C (centres undefined) | – |
| 4.3 | 9.1 | 9.1 | 9.1 | 1.633 | 1.96 | 1.96 | 1.96 | 0.45 | 1.06 | 2.5 | 1.398 | – | – | – | CC(C)c1ncc([N+](=O)[O-])n1C [IPRONIDAZOLE] | – |
| 14.3 | 64.3 | 66.4 | 66.4 | 2.155 | 2.822 | 2.822 | 2.808 | -0.199 | – | – | – | – | – | -0.63 | Cc1ncc([N+](=O)[O-])n1CC(O)CO (centres undefined) | – |
| – | 3.4 | 3.4 | 3.4 | 1.529 | 1.529 | 1.529 | 1.529 | 0.659 | 2.03 | – | – | – | – | – | O=[N+]([O-])c1cnc(/C=C/c2ccc3c(c2)OCO3)n1CCO | – |
| 43.6 | 52.4 | 52.4 | 52.4 | 2.639 | 2.719 | 2.719 | 2.719 | 0.188 | – | – | – | – | – | – | O=[N+]([O-])c1cncn1CCN1CCOCC1 [NIMORAZOLE] | – |
